What was measured:
[1] = target: Serotonin 3 (5-HT3) receptor; assay: Binding affinity towards 5-HT3 receptor by the displacement of [3H]GR-65630] in human recombinant receptors in mammalian cell; format: protein-complex assay
Summary of the method: (§1)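 Radioligand displacement binding at the named receptor preparation. Affinity reported as pKi, given as mean ± SE of 8–12 values.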

[2] = target: 5-hydroxytryptamine receptor 1B (Homo sapiens, UniProt P28222); assay: Binding affinity towards 5-HT1B receptor by the displacement of [3H][…]] in human recombinant receptors in mammalian cell
Chain of 5-hydroxytryptamine receptor 1B (P28222 whole entry): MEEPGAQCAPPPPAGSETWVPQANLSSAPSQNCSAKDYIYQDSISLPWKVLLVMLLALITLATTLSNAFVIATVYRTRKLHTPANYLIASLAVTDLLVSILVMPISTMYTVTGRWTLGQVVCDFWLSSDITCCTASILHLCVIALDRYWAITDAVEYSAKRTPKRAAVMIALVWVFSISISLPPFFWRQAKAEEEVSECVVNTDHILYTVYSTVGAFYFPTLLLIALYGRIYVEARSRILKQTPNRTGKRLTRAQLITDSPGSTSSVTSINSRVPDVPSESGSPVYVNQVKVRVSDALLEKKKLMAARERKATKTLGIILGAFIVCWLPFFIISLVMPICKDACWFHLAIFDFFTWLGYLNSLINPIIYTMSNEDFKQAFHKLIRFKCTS

[3] = target: T1, Serotonin 2 (5-HT2) receptor (Rattus norvegicus, UniProt P30994+P08909+P14842); assay: Binding affinity towards 5-HT2 receptor by the displacement of [3H]-ketanserin] in rat cerebral cortex; format: tissue-based
Summary of the method: (§2)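 Displacement of [3H]ketanserin from rat cerebral cortex membranes at the 5-HT2 site. Affinity reported as pKi, given as mean ± SE of 8–12 values.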

[4] = target: T1, Serotonin 2 (5-HT2) receptor; assay: Binding affinity towards 5-hydroxytryptamine 2 receptor by the displacement of [3H]ketanserin in rat cerebral cortex membrane; format: cell membranes; summary of the method: as §2
[5] = target: T2, 5-hydroxytryptamine receptor 1A (Homo sapiens, UniProt P08908); assay: Binding affinity towards 5-HT1A receptor by the displacement of [3H]-8-OH-DPAT] in human recombinant receptors in mammalian cell; summary of the method: as §1
T2 sequence (P08908 whole entry): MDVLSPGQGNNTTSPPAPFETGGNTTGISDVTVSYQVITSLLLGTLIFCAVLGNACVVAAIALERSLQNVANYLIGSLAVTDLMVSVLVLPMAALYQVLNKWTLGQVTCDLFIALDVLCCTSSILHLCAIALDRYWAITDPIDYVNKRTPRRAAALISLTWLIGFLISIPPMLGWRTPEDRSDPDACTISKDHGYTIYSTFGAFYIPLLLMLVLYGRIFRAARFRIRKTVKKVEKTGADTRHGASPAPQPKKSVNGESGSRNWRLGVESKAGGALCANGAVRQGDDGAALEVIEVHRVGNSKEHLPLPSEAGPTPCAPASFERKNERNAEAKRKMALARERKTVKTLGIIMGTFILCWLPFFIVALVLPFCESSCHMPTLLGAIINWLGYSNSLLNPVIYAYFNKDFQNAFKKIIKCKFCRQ

[6] = target: 5-hydroxytryptamine receptor 4 (Cavia porcellus, UniProt O70528); assay: Binding affinity towards 5-HT4 receptor by the displacement of [3H]GR-113808 in guinea-pig striatum; format: tissue-based; summary of the method: as §1
Chain of 5-hydroxytryptamine receptor 4 (O70528 whole entry): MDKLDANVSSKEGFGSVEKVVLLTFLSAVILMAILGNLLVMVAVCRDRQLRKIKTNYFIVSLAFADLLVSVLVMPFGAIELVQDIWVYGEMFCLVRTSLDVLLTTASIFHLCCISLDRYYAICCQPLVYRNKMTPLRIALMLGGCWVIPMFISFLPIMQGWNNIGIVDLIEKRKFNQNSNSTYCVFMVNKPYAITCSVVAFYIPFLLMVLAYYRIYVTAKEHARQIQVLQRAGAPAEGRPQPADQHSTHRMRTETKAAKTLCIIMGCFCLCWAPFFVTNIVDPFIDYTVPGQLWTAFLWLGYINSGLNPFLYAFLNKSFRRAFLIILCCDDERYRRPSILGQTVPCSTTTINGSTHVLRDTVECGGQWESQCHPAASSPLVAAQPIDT

[7] = target: T3, 5-hydroxytryptamine receptor 2C (Homo sapiens, UniProt P28335); assay: Binding affinity towards 5-HT2C receptor by the displacement of [3H]mesulergine] in human recombinant receptors in mammalian cell; summary of the method: as §1
T3 sequence (P28335 whole entry): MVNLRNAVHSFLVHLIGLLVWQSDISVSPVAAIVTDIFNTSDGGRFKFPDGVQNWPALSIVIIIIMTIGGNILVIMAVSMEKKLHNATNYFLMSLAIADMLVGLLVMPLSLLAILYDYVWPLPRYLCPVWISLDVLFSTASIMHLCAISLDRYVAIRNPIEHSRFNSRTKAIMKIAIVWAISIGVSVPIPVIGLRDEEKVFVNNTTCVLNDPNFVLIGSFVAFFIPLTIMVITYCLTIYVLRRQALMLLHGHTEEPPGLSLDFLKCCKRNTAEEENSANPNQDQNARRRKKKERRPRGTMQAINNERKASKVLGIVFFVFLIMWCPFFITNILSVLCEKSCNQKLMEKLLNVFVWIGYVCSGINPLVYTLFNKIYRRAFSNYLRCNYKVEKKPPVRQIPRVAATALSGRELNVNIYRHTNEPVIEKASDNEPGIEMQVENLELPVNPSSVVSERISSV

[8] = target: 5-hydroxytryptamine receptor 6 (Homo sapiens, UniProt P50406); assay: Binding affinity towards human recombinant 5-hydroxytryptamine 6 receptor by the displacement of [3H]-5-CT]
Chain of 5-hydroxytryptamine receptor 6 (P50406 whole entry): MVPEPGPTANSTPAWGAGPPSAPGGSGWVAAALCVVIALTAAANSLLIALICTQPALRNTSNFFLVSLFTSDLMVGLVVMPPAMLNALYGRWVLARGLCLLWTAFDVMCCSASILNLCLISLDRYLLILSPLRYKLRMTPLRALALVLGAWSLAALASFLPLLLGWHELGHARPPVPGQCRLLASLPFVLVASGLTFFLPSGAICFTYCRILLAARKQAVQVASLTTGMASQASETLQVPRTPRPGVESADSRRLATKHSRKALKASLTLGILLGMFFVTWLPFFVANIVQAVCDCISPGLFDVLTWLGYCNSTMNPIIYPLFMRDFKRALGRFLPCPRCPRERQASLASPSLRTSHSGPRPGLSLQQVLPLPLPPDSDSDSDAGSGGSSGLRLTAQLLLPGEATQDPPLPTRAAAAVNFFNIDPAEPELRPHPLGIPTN

[9] = target: T4, 5-hydroxytryptamine receptor 7 (Homo sapiens, UniProt P34969); assay: Binding affinity towards 5-HT7 receptor by the displacement of [3H]-5-CT] in human recombinant receptors in mammalian cell
T4 sequence (P34969 whole entry): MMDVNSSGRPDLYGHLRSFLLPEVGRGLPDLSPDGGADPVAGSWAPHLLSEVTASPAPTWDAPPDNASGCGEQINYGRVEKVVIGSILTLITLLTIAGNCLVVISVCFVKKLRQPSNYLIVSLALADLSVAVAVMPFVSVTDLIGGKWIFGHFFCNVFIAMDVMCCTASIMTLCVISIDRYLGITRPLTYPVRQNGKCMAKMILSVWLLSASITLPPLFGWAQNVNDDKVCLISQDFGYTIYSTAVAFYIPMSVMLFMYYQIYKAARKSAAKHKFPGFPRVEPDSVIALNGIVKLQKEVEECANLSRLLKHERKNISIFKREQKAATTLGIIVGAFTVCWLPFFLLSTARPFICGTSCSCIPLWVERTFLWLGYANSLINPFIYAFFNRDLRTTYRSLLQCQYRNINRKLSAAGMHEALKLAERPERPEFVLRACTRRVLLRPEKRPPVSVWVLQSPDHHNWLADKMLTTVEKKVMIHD
Summary of the method: (§3)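 Displacement of [3H]5-CT from cloned human 5-HT7 receptor expressed in COS-7 cells. Affinity reported as pKi, given as mean ± SE of 8–12 values.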

[10] = target: T4, 5-hydroxytryptamine receptor 7; assay: Ability to displace the radioligand [3H]5-carboximidotryptamine ([3H]-5-CT) from cloned human 5-hydroxytryptamine 7 receptor expressed in COS-7 cells; format: cell-based; summary of the method: as §3

Row | SMILES | Log Ki [1] | Ki [2] [nM] | Log Ki [3] | Log Ki [4] | Ki [5] [nM] | Ki [6] [nM] | Ki [7] [nM] | Ki [8] [nM] | Ki [9] [nM] | Ki [10] [nM]
1 | O=C1Nc2ccc(Cl)c3c2C1(CCCCN1CC=C(c2ccc(Cl)cc2)CC1)CCC3 (stereo not given) | > -6 | > 1000 | > -6 | > -6 | 316 | > 1000 | > 1000 | > 1000 | 7.24 | 7.24
2 | O=C1Nc2ccc(Cl)c3c2C1(CCCCN1CC=C(c2ccccc2)CC1)CCC3 (stereo not given) | – | – | – | > -6.5 | – | – | – | – | – | 5.01
3 | O=C1Nc2cccc3c2C1(CCCCN1CC=C(c2ccc(F)cc2)CC1)CCC3 (stereo not given) | – | – | – | > -7.18 | – | – | – | – | – | –
4 | O=C1Nc2ccc(Cl)c3c2C1(CCCCN1CC=C(c2ccc(F)cc2)CC1)CCC3 (stereo not given) | – | – | – | > -6.64 | – | – | – | – | – | 2.04

— ChEMBL document CHEMBL1136421, “New tetrahydrobenzindoles as potent and selective 5-HT(7) antagonists with increased In vitro metabolic stability” (Bioorg Med Chem Lett, 2003)
